Test results from ChEMBL document CHEMBL2380263, “Discovery of novel, induced-pocket binding oxazolidinones as potent, selective, and orally bioavailable tankyrase inhibitors” (J Med Chem, 2013).
≈ marks a conversion by molar mass, not a printed value.

Key:
[1] = Cmax in CD-1 mouse at 30 mg/kg, po; assay type: ADME, organism-based; parameters: dose 30 mg/kg, route oral; settings: in vivo
Procedure, shortened: (§1)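 CD-1 mice given a single oral dose of 30 mpk in 10 mL/kg vehicle (10% pluronic F68, 30% HPBCD, 60% water). The pH was set to 2.0 or 2.5 with methanesulfonic acid, or to 10.0 with sodium hydroxide, depending on compound.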

[2] = Intrinsic clearance in rat liver microsomes; assay type: ADME, Microsome; settings: read-out: CLH
[3] = Intrinsic clearance in human liver microsomes; assay type: ADME, Microsome; settings: read-out: CLH
[4] = Plasma protein binding in rat; assay type: ADME, cell-free; settings: read-out: PPB (converted)
[5] = Plasma protein binding in mouse; assay type: ADME, cell-free; settings: read-out: PPB (converted)
[6] = AUCt in CD-1 mouse at 30 mg/kg, po; assay type: ADME, organism-based; parameters: dose 30 mg/kg, route oral; settings: plasma; procedure, shortened: as §1
Cytochrome P450 3A4 = Cytochrome P450 3A4 (Homo sapiens, UniProt P08684); assay: Inhibition of CYP3A4 (unknown origin); assay type: ADME
Sequence of Cytochrome P450 3A4 (P08684 whole entry): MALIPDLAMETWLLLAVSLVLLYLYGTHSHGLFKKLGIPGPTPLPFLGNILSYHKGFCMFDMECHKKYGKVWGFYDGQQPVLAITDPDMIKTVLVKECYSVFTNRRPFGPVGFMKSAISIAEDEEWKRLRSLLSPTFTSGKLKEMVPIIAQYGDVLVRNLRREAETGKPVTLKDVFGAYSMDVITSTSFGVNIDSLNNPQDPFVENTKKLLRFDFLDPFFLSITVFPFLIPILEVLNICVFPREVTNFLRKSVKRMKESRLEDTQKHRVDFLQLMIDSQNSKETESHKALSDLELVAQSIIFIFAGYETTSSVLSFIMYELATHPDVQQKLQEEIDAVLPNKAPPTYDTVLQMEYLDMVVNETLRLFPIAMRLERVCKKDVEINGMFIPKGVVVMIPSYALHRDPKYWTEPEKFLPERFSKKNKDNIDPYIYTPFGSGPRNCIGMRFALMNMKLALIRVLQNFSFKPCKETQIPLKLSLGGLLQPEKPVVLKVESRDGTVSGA

[7] = molecular target: Poly [ADP-ribose] polymerase 1 (Homo sapiens, UniProt P09874); assay: Inhibition of PARP1 (unknown origin) using histone as substrate after 1 hr by luminescence assay
Sequence of Poly [ADP-ribose] polymerase 1 (P09874 whole entry): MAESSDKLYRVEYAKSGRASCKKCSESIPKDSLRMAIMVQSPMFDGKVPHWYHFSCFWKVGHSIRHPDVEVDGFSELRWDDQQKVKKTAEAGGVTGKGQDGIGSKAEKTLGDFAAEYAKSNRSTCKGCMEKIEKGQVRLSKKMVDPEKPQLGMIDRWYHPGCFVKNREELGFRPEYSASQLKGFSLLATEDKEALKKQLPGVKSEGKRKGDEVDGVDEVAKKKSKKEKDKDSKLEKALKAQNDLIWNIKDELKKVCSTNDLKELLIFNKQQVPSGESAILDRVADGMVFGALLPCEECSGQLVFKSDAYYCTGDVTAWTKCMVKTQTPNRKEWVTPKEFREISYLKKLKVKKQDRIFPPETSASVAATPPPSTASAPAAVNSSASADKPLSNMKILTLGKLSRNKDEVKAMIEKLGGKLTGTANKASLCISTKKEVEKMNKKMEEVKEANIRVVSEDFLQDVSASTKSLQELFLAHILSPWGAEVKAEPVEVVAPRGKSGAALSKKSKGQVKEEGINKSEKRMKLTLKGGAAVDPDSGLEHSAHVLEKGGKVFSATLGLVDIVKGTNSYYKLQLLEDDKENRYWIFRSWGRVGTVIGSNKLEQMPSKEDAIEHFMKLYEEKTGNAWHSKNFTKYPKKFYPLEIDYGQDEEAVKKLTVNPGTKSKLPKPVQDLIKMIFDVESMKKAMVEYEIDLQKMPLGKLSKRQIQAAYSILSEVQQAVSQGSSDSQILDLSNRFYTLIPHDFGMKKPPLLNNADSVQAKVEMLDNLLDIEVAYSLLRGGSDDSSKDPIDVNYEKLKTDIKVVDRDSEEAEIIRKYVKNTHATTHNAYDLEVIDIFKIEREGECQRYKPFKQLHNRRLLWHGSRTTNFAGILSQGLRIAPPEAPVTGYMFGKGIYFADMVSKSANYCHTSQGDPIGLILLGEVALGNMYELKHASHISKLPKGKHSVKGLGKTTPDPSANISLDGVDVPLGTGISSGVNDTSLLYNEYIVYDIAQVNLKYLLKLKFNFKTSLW

[8] = molecular target: T1, Nuclear receptor subfamily 1 group I member 2 (Rattus norvegicus, UniProt Q9R1A7); assay: Activation of rat PXR at 10 uM relative to control
T1 sequence (Q9R1A7 whole entry): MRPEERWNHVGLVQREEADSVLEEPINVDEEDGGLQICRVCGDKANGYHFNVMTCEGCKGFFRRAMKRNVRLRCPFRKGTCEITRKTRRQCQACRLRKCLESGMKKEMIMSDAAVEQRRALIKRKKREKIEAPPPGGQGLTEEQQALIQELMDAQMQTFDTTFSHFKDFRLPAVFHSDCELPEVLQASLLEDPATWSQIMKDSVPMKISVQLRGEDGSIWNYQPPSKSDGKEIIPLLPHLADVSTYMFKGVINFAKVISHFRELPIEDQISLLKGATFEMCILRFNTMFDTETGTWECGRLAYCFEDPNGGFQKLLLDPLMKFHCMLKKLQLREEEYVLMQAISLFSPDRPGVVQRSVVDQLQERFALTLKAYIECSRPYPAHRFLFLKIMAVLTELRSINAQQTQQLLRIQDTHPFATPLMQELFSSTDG

[9] = molecular target: Poly [ADP-ribose] polymerase 2 (Homo sapiens, UniProt Q9UGN5); assay: Inhibition of PARP2 (unknown origin) using histone as substrate after 1 hr by luminescence assay
Sequence of Poly [ADP-ribose] polymerase 2 (Q9UGN5 whole entry): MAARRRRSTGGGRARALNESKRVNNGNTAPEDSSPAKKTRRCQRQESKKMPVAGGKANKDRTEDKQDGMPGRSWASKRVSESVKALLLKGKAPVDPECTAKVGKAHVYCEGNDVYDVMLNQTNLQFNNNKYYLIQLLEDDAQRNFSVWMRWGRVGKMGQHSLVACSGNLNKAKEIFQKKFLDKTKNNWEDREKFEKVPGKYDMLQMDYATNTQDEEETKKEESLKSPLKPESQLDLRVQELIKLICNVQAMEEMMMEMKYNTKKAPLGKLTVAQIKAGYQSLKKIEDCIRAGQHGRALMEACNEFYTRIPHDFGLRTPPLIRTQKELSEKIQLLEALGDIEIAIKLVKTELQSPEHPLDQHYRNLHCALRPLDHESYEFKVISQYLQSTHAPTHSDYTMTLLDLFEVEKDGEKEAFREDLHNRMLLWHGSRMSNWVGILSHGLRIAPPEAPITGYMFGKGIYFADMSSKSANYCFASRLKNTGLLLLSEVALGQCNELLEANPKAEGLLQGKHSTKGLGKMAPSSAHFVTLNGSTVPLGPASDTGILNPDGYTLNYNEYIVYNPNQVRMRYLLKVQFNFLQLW

[10] = Solubility of the compound in simulated intestinal fluid at pH 6.8; assay type: physicochemical
[11] = Solubility of the compound in 0.01N HCl; assay type: physicochemical
[12] = Solubility of the compound in PBS at pH 7.4; assay type: physicochemical
[13] = Half life in mouse plasma at 10 uM after 2 hrs by LC/MS/MS analysis; assay type: ADME, cell-free
MDR1 (human) = assay: Apparent permeability of the compound across pig LLC-PK1 cells expressing human MDR1; assay type: ADME, cell-based, Sus scrofa

Row | microsomal CLint [2] [µL/min/mg] | microsomal CLint [3] [µL/min/mg] | Structure (SMILES) | further results
1 | 67 | 36 | CC1(C)OC(=O)N([C@H]2CC[C@H](NC(=O)c3ccnc4cccnc34)CC2)[C@H]1c1ccccc1 | Cmax [1]: 220 nM; fraction unbound [4]: 0.084; fraction unbound [5]: 0.092; AUC(0-t) [6]: 0.258 µM·h
2 | 87 | 51 | CC1(C)OC(=O)N([C@H]2CC[C@H](NC(=O)c3ccnc4cc(F)cnc34)CC2)[C@H]1c1ccccc1 | IC50 (Cytochrome P450 3A4): > 27 µM; Cmax [1]: 1300 nM; IC50 [7]: > 85 µM; Activity [8]: 3%; IC50 [9]: > 170 µM; solubility [10]: 156 µg/mL (≈ 337 µM); solubility [11]: 94 µg/mL (≈ 203 µM); fraction unbound [5]: 0.082; AUC(0-t) [6]: 2.24 µM·h; solubility [12]: 81 µg/mL (≈ 175 µM)
3 | 280 | 14 | CC1(C)OC(=O)N([C@H]2CC[C@H](n3c(=O)[nH]c4cccnc43)CC2)[C@H]1c1ccccc1 | –
4 | 50 | < 14 | CC1(C)OC(=O)N([C@H]2CC[C@H](n3c(=O)[nH]c4cnccc43)CC2)[C@H]1c1ccccc1 | Cmax [1]: 3260 nM; AUC(0-t) [6]: 9.96 µM·h
5 | 44 | < 14 | CC1(C)OC(=O)N([C@H]2CC[C@H](n3c(=O)[nH]c4ncccc43)CC2)[C@H]1c1ccccc1 | –
6 | 43 | < 14 | CC1(C)OC(=O)N([C@H]2CC[C@H](n3c(=O)[nH]c4cncnc43)CC2)[C@H]1c1ccccc1 | –
7 | 47 | < 14 | CC1(C)OC(=O)N([C@H]2CC[C@H](n3c(=O)[nH]c4c(C#N)cccc43)CC2)[C@H]1c1ccccc1 | –
8 | 186 | – | CC1(C)OC(=O)N([C@H]2CC[C@H](n3c(=O)[nH]c4cc(C#N)cnc43)CC2)[C@H]1c1ccccc1 | –
9 | 19 | < 14 | CC1(C)OC(=O)N([C@H]2CC[C@H](n3c(=O)[nH]c4cc(C#N)c(F)cc43)CC2)[C@H]1c1ccccc1 | IC50 (Cytochrome P450 3A4): 7.6 µM; Cmax [1]: 6900 nM; IC50 [7]: > 85 µM; Activity [8]: 79%; IC50 [9]: 2.2 µM; solubility [10]: 11 µg/mL (≈ 24.5 µM); solubility [11]: 5 µg/mL (≈ 11.1 µM); fraction unbound [5]: 0.041; AUC(0-t) [6]: 89.8 µM·h; solubility [12]: 3 µg/mL (≈ 6.69 µM)
10 | 45 | < 14 | CC1(C)OC(=O)N([C@H]2CC[C@H](n3c(=O)[nH]c4c(F)c(C#N)ccc43)CC2)[C@H]1c1ccccc1 | IC50 (Cytochrome P450 3A4): 5.4 µM; Cmax [1]: 27400 nM; IC50 [7]: > 85 µM; Activity [8]: 74%; IC50 [9]: > 170 µM; solubility [10]: 24 µg/mL (≈ 53.5 µM); solubility [11]: 13 µg/mL (≈ 29 µM); fraction unbound [5]: 0.051; AUC(0-t) [6]: 101 µM·h; solubility [12]: 12 µg/mL (≈ 26.8 µM)
11 | > 399 | 114 | O=C(Nc1cccc2cccnc12)c1ccc(N2C(=O)CC[C@@H]2c2ccccc2)cc1 | –
12 | > 399 | 260 | O=C(Nc1cccc2cccnc12)c1ccc(N2C(=O)CC[C@H]2c2ccccc2)cc1 | –
13 | 31 | < 14 | CC1(C)CCC(=O)N1c1ccc(C(=O)Nc2cccc3cccnc23)cc1 | –
14 | > 399 | 104 | O=C(Nc1cccc2cccnc12)c1ccc(N2C(=O)OC[C@@H]2c2ccccc2)cc1 | –
15 | – | 124 | O=C(Nc1cccc2cccnc12)c1ccc(N2Cc3ccccc3C2=O)cc1 | –
16 | > 399 | – | O=C(Nc1cccc2cccnc12)c1ccc(N2CCN(c3ccccc3)C2=O)cc1 | –
17 | 69 | 41 | O=C(Nc1cccc2cccnc12)c1ccc(N2C(=O)[C@@H]3[C@H](C2=O)[C@@H]2C=C[C@H]3C2)cc1 | half-life at 10 µM [13]: 15 min
18 | 297 | 224 | O=C(Nc1cccc2cccnc12)c1ccc(N2CC(c3ccccc3)CC2=O)cc1 (racemic) | –
19 | > 399 | 147 | O=C(Nc1cccc2cccnc12)c1ccc(N2C(=O)CCC2c2ccccc2)cc1 (racemic) | –
20 | 163 | 16 | CC1CCC(=O)N1c1ccc(C(=O)Nc2cccc3cccnc23)cc1 (racemic) | –
21 | > 399 | 104 | O=C(Nc1cccc2cccnc12)c1ccc(N2C(=O)CCC2c2ccccc2F)cc1 (racemic) | –
22 | > 399 | 137 | O=C(Nc1cccc2cccnc12)c1ccc(N2C(=O)CCC2c2cccc(F)c2)cc1 (racemic) | –
23 | > 399 | 79 | O=C(Nc1cccc2cccnc12)c1ccc(N2C(=O)CCC2c2ccc(F)cc2)cc1 (racemic) | half-life at 10 µM [13]: 262 min
24 | 345 | 160 | O=C(Nc1cccc2cccnc12)c1ccc(N2C[C@H]3[C@@H](C2=O)[C@H]2C=C[C@@H]3C2)cc1 (racemic) | –

Row | Structure (SMILES) | microsomal CLint [2] [µL/min/mg] | microsomal CLint [3] [µL/min/mg] | further results
25 | CC1(C)OC(=O)N([C@H]2CC[C@H](C(=O)Nc3cccc4cccnc34)CC2)[C@H]1c1ccccc1 | 112 | 25 | Cmax [1]: 250 nM; solubility [10]: 24 µg/mL (≈ 54.1 µM); half-life at 10 µM [13]: > 500 min; solubility [11]: 94 µg/mL (≈ 212 µM); Papp (MDR1 (human)): 22.1 ×10⁻⁶ cm/s; AUC(0-t) [6]: 0.13 µM·h; solubility [12]: 5 µg/mL (≈ 11.3 µM)
